These results are taken from ChEMBL document CHEMBL1142278, “Efficient inhibition of iron superoxide dismutase and of Trypanosoma cruzi growth by benzo[g]phthalazine derivatives functionalized with one or two imidazole rings” (J Med Chem, 2008).

The test system of data set [1] is Trypanosoma cruzi. Nature of the data set: Antiparasitic activity against Trypanosoma cruzi epimastigotes after 24 hrs. Type of data set: functional, organism-based. The method, boiled down:
(§1)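 Epimastigotes were cultured with compound at 2.5, 25 and 125 µM, and growth inhibition was read at 24, 48 or 72 h. IC50 was calculated by linear regression from Kc values at those concentrations. Results are the average of three separate determinations.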

Data set [2] relates to Trypanosoma cruzi. Nature of the data set: Antiparasitic activity against Trypanosoma cruzi epimastigotes after 48 hrs. The data set is classed as functional, organism-based. The method, boiled down:
as §1

The subject of data set [3] is Trypanosoma cruzi. Nature of the data set: Antiparasitic activity against Trypanosoma cruzi epimastigotes after 72 hrs. Type of data set: functional, organism-based. The method, boiled down: as §1
Data set [4] can be described thus: Toxicity in african green monkey Vero cells after 72 hrs. The data set is classed as cell-based. The following applies: African green monkey (Chlorocebus sabaeus). The method, boiled down: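 Vero cells were cultured with compound for 72 h. The cytotoxic IC50 was derived by linear regression from Kc values at 2.5, 25 and 125 µM. Results are the average of three separate determinations.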

Data set [5] addresses Superoxide dismutase [Cu-Zn] (Homo sapiens) (UniProt P00441). Nature of the data set: inhibition of CuZn-SOD in human erythrocytes at 2.5 uM. The data set is classed as cell-based.
For data set [6] the target is unchanged. Nature of the data set: inhibition of CuZn-SOD in human erythrocytes at 25 uM. Type of data set: cell-based.
The target is the same in data set [7]. Nature of the data set: inhibition of CuZn-SOD in human erythrocytes at 125 uM. The data set is classed as cell-based.
For data set [8], the system named is Trypanosoma cruzi. Nature of the data set: Antiparasitic activity against Trypanosoma cruzi in Vero cells assessed as reduction of infection rate at 10 uM relative to control. Type of data set: functional. Also noted: scale not given: the % may be the effect or the level left. The method, boiled down:
(§2)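 Vero cells (1 × 10^5) were grown for 2 days, then infected with 1 × 10^6 T. cruzi metacyclic forms, adding compound (10 µM) at the same time. Cultures were followed over days 1–8. Read-outs were % infected cells, mean amastigotes per infected cell, and trypomastigotes in the medium, each compared with an untreated control. Values are means of three separate experiments.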

The test system of data set [9] is Trypanosoma cruzi. Nature of the data set: Antiparasitic activity against Trypanosoma cruzi in Vero cells assessed as reduction of amastigotes at 10 uM on day 8 relative to control. Type of data set: functional. On the set-up: scale not given: the % may be the effect or the level left. The method, boiled down: as §2
For data set [10], the system named is Trypanosoma cruzi. Nature of the data set: Antiparasitic activity against Trypanosoma cruzi in Vero cells assessed as reduction of trypomastigotes at 10 uM on day 8 relative to control. The data set is classed as functional. Also noted: scale not given: the % may be the effect or the level left. The method, boiled down:
as §2

Data set [11] has as its system Trypanosoma cruzi. Nature of the data set: Inhibition of Iron superoxide dismutase in Trypanosoma cruzi epimastigotes at 2.5 uM.
In data set [12] the test system is Trypanosoma cruzi. Nature of the data set: Inhibition of Iron superoxide dismutase in Trypanosoma cruzi epimastigotes at 25 uM.
The subject of data set [13] is Trypanosoma cruzi. Nature of the data set: Inhibition of Iron superoxide dismutase in Trypanosoma cruzi epimastigotes at 125 uM.

SMILES strings stand for the structures. Bounds are passed on as bounds.

Superoxide dismutase [Cu-Zn] (Homo sapiens), sequence (P00441 whole entry): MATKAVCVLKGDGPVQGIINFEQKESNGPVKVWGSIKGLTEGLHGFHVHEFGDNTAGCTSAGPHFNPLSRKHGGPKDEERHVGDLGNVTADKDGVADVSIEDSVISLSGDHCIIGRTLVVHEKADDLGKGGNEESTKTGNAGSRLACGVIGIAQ

In the case of `Clc1nnc(NCCc2c[nH]cn2)c2cc3ccccc3cc12`, the values for the IC50 in the data set on Trypanosoma cruzi [1], in the data set with Trypanosoma cruzi [2] and in the data set on Trypanosoma cruzi [3] were 108 µM, 34.6 µM and < 0.3 µM, respectively. For the same compound, in data set [4], the IC50 at 72 h worked out at 213 µM. Further, the inhibition in data set [5] was 0%; in data set [6], 0%; in [7], 11%; in the data set with Trypanosoma cruzi [11], 50%; with Trypanosoma cruzi [12], 91%; in the data set on Trypanosoma cruzi [13], 100%. The values for the Activity in the data set on Trypanosoma cruzi [8], in the data set on Trypanosoma cruzi [9] and in the data set with Trypanosoma cruzi [10] were 81%, 55% and >50%, respectively.

`c1ccc2cc3c(NCCc4cnc[nH]4)nnc(NCCc4cnc[nH]4)c3cc2c1`: the IC50 at 72 h in data set [4] is 88.7 µM.

With `c1ccc2cc3c(NCCCn4ccnc4)nnc(NCCCn4ccnc4)c3cc2c1`, the IC50 with Trypanosoma cruzi [1] was 53.4 µM; in the data set with Trypanosoma cruzi [2], 34.8 µM; in the data set on Trypanosoma cruzi [3], < 0.2 µM. The IC50 at 72 h in data set [4] amounted to 69.3 µM. The inhibition in data set [5] turned out to be 2%; in data set [6], 12%; in [7], 18%; in the data set with Trypanosoma cruzi [11], 32%; in the data set with Trypanosoma cruzi [12] it was 42%; in the data set with Trypanosoma cruzi [13] it was 100%. Further, the Activity with Trypanosoma cruzi [8] is listed as 84%; in the data set with Trypanosoma cruzi [9], 44%; in the data set on Trypanosoma cruzi [10], >50%.

In the data set on Trypanosoma cruzi [3], `O=C(Cn1ccnc1[N+](=O)[O-])NCc1ccccc1` [BENZNIDAZOLE] returned an IC50 of 15.8 µM.

As to `c1ccc2cc3c(NCCc4c[nH]cn4)nnc(NCCc4c[nH]cn4)c3cc2c1`, the IC50 was 61.1 µM in the data set with Trypanosoma cruzi [1], 35.1 µM in the data set on Trypanosoma cruzi [2] and 14.2 µM in the data set with Trypanosoma cruzi [3]. Moreover, the inhibition in data set [5] turned out to be 0%; in data set [6], 5%; in data set [7], 6%; with Trypanosoma cruzi [11], 46%; in the data set with Trypanosoma cruzi [12], 53%; in the data set on Trypanosoma cruzi [13], 86%. Further, the Activity with Trypanosoma cruzi [8] was >50%.

As for `Clc1nnc(NCCCn2ccnc2)c2cc3ccccc3cc12`, the IC50 in the data set with Trypanosoma cruzi [1] amounted to 51 µM; with Trypanosoma cruzi [2], 46.9 µM; in the data set with Trypanosoma cruzi [3], 13.7 µM. In data set [4], this compound came in with a half-maximal inhibitory concentration (IC50) at 72 h of 146 µM. The inhibition was found to be 7% in data set [5]; 22% in [6]; 27% in data set [7]; 80% in the data set with Trypanosoma cruzi [11]; 93% with Trypanosoma cruzi [12]; 94% with Trypanosoma cruzi [13]. Also, in the data set with Trypanosoma cruzi [8], the Activity is recorded as 74%.

In general, IC50 refers to the midpoint of a concentration-inhibition curve. For orientation: inhibition means how much of the control response was suppressed.
